Source: ChEMBL document CHEMBL2406927, “Inhibitory effect of resveratrol dimerized derivatives on nitric oxide production in lipopolysaccharide-induced RAW 264.7 cells” (Bioorg Med Chem Lett, 2013)
Calls of active or inactive are those of the source. The rule behind the calls is not given here.

Assays:
RAW264.7 [1] = assay: Antiinflammatory activity in mouse RAW264.7 cells assessed as LPS-induced NO production at 10 uM treated 2 hrs before LPS challenge measured after 24 hrs
RAW264.7 [2] = assay: Antiinflammatory activity in mouse RAW264.7 cells assessed as inhibition of LPS-induced NO production treated 2 hrs before LPS challenge measured after 24 hrs; assay type: functional, cell-based
Summary of the method: (§1)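 Cells were pretreated with compound for 2 h before LPS (1 μg/mL), then incubated 24 h. NO production was determined by nitrite/nitrate assay and expressed as a percentage of LPS-stimulated cells (means, SEM). IC50 is the concentration giving 50% inhibition of NO production. Data come from at least three independent experiments, each run in duplicate.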

RAW264.7 [3] = assay: Antiinflammatory activity in mouse RAW264.7 cells assessed as inhibition of IL-1beta release at 10 uM after 24 hrs by ELISA; assay type: functional, cell-based
Summary of the method: (§2)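 RAW 264.7 cells were preincubated 2 h with compound (5–20 μM), then stimulated with LPS (1 μg/mL) for 24 h. IL-1β release was measured by ELISA and compared with LPS-stimulated and unstimulated cells. Data come from at least three independent experiments, each run in duplicate.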

RAW264.7 [4] = assay: Antiinflammatory activity in mouse RAW264.7 cells assessed as inhibition of LPS-induced NO production at 10 uM treated 2 hrs before LPS challenge measured after 24 hrs; assay type: functional
Summary of the method: as §1

RAW264.7 [5] = assay: Antiinflammatory activity in mouse RAW264.7 cells assessed as inhibition of LPS-induced iNOS expression at 10 uM after 24 hrs by Western blot analysis; assay type: functional, cell-based
Summary of the method: (§3)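 Western blot quantitation of iNOS protein, with β-actin as loading control. RAW 264.7 cells were given a 2 h compound pretreatment (5–20 μM), then 1 μg/mL LPS for 24 h. Data come from at least three independent experiments, each performed in duplicate.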

RAW264.7 [6] = assay: Antiinflammatory activity in mouse RAW264.7 cells assessed as inhibition of LPS-induced NO production at 20 uM treated 2 hrs before LPS challenge measured after 24 hrs; assay type: functional, cell-based
Summary of the method: as §1

RAW264.7 [7] = assay: Cytotoxicity against mouse RAW264.7 cells up to 20 uM; assay type: cell-based
RAW264.7 [8] = assay: Antiinflammatory activity in mouse RAW264.7 cells assessed as inhibition of LPS-induced iNOS protein expression incubated for 2 hrs prior to LPS challenge measured after 24 hrs by Western blot analysis; assay type: functional, cell-based
Summary of the method: as §3

RAW264.7 [9] = assay: Antiinflammatory activity in mouse RAW264.7 cells assessed as inhibition of IL-1beta release at 20 uM after 24 hrs by ELISA; assay type: functional, cell-based
Summary of the method: as §2

[10] = target: MAP kinase p38 (Mus musculus) (UniProt P47811+O08911+Q9WUI1+Q9Z1B7); assay: Inhibition of LPS-induced p38 MAPK phosphorylation in mouse RAW264.7 cells after 45 mins by Western blot analysis; assay type: cell-based
Summary of the method: (§4)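 Phosphorylation of p38, JNK1/2 and ERK1/2 was detected by Western blot 45 min after LPS stimulation of RAW 264.7 cells. Each phospho-band was quantified against its total kinase as loading control. Data come from at least three independent experiments, each run in duplicate.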

RAW264.7 [11] = assay: Antiinflammatory activity in mouse RAW264.7 cells assessed as inhibition of LPS-induced IL-1beta release incubated for 2 hrs prior to LPS challenge measured after 24 hrs by ELISA; assay type: functional, cell-based
Summary of the method: as §2

RAW264.7 [12] = assay: Antiinflammatory activity in mouse RAW264.7 cells assessed as inhibition of LPS-induced iNOS expression at 20 uM after 24 hrs by Western blot analysis; assay type: functional, cell-based
Summary of the method: as §3

JNK1/JNK2 (Mus musculus) = JNK1/JNK2 (Mus musculus) (UniProt Q91Y86+Q9WTU6); assay: Inhibition of LPS-induced JNK1/2 phosphorylation in mouse RAW264.7 cells after 45 mins by Western blot analysis; assay type: cell-based
JNK1/JNK2 (Mus musculus), sequence (Q91Y86 whole entry, looked up): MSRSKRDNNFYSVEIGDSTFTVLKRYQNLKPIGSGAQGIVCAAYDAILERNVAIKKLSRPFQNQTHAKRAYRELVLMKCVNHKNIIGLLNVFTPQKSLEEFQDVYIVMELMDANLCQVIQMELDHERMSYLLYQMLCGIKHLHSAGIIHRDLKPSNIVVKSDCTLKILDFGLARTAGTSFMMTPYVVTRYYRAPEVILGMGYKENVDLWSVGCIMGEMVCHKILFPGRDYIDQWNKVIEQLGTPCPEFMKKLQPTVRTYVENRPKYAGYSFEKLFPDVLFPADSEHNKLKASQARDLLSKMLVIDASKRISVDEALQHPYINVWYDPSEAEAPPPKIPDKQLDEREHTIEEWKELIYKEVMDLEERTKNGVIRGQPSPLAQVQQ
JNK1/JNK2 (Mus musculus), sequence (Q9WTU6 whole entry, looked up): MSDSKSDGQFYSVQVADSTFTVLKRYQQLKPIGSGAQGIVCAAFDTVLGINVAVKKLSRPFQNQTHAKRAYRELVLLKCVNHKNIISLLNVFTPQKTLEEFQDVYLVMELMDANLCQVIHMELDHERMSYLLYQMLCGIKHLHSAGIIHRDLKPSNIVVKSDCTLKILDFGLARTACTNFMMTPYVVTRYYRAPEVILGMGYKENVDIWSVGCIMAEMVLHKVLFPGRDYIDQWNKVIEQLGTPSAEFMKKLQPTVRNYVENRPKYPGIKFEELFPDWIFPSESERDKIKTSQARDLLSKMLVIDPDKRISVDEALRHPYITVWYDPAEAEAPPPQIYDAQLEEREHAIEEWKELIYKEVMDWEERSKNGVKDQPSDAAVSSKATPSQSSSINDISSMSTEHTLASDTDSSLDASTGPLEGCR
Summary of the method: as §4

[13] = Mus musculus, RAW264.7, read-out: IC50

SMILES	NO production % at 10 µM (RAW264.7 [1])	IC50 (RAW264.7 [2]; [13])	further results
COc1ccc(CSC2c3cc(OC)cc(OC)c3[C@@H](c3ccc(OC)cc3)[C@@H]2c2cc(OC)cc(OC)c2)cc1 (stereo not given in full)	70.5%	12.5 µM	–
O=C1c2cc(O)cc(O)c2[C@@H](c2ccc(O)cc2)[C@@H]1c1cc(O)cc(O)c1 [ISOPAUCIFLORAL F]	97.1%	> 200 µM	–
COc1ccc([C@@H]2c3c(OC)cc(OC)cc3C(SCc3ccccc3)[C@H]2c2cc(OC)cc(OC)c2)cc1 (stereo not given in full)	78.1%	> 200 µM	–
COc1ccc([C@@H]2c3c(OC)cc(OC)cc3C(SCc3ccc(F)cc3)[C@H]2c2cc(OC)cc(OC)c2)cc1 (stereo not given in full)	92.5%	> 200 µM	–
C[S+]([O-])c1ccc(-c2nc(-c3ccc(F)cc3)c(-c3ccncc3)[nH]2)cc1 (stereo not given)	–	–	inhibition (RAW264.7 [3]): Active; inhibition (RAW264.7 [4]): Active; inhibition (RAW264.7 [5]): Active
COc1ccc([C@@H]2c3c(OC)cc(OC)cc3C(=O)[C@H]2c2cc(OC)cc(OC)c2)cc1	60.9%	> 200 µM	–
Oc1ccc([C@@H]2c3c(O)cc(O)cc3[C@H]3[C@H](c4ccc(O)cc4)c4c(O)cc(O)cc4[C@@H]23)cc1 (relative stereo) [PALLIDOL]	89.3%	> 200 µM	–
Oc1c2ccccc2c2c3c(cccc13)N=N2	–	–	inhibition (RAW264.7 [3]): Active; inhibition (RAW264.7 [4]): Active; inhibition (RAW264.7 [5]): Active
COc1ccc(CSC2c3cc(OC)cc(OC)c3[C@@H](c3ccccc3)[C@@H]2c2cc(OC)cc(OC)c2)cc1 (stereo not given in full)	72.4%	> 200 µM	–
COc1cc(OC)cc([C@@H]2C(=O)c3cc(OC)cc(OC)c3[C@H]2c2ccccc2)c1	66%	27.1 µM	–
COc1cc(OC)cc([C@@H]2C(C(O)c3ccccc3)c3cc(OC)cc(OC)c3[C@H]2c2ccccc2)c1 (stereo not given in full)	59.5%	21.6 µM	–
COc1ccc([C@@H]2c3c(OC)cc(OC)cc3C(SCc3ccc(C)cc3)[C@H]2c2cc(OC)cc(OC)c2)cc1 (stereo not given in full)	86.3%	> 200 µM	–
COc1ccc([C@@H]2c3c(OC)cc(OC)cc3C(SCc3ccc(Cl)cc3)[C@H]2c2cc(OC)cc(OC)c2)cc1 (stereo not given in full)	79.8%	> 200 µM	–
COc1ccc([C@@H]2c3c(OC)cc(OC)cc3C(C(O)c3ccc(Cl)cc3)[C@H]2c2cc(OC)cc(OC)c2)cc1 (stereo not given in full)	77.5%	> 200 µM	–
COc1ccc(C(O)C2c3cc(OC)cc(OC)c3[C@@H](c3ccc(OC)cc3)[C@@H]2c2cc(OC)cc(OC)c2)cc1 (stereo not given in full)	77%	> 200 µM	–
COc1cc(OC)cc([C@@H]2/C(=C\c3ccccc3)c3cc(OC)cc(OC)c3[C@H]2c2ccccc2)c1	108%	> 200 µM	–
COc1ccc([C@@H]2c3c(OC)cc(OC)cc3/C(=C/c3ccccc3)[C@H]2c2cc(OC)cc(OC)c2)cc1	88.2%	> 200 µM	–

SMILES	NO production % at 10 µM (RAW264.7 [1])	IC50 (RAW264.7 [2]; [13])	further results
COc1ccc([C@@H]2c3c(OC)cc(OC)cc3[C@H]3[C@H](c4ccc(OC)cc4)c4c(OC)cc(OC)cc4[C@@H]23)cc1	80.2%	> 200 µM	–
COc1ccc([C@@H]2c3c(OC)cc(OC)cc3C(C(O)c3ccccc3)[C@H]2c2cc(OC)cc(OC)c2)cc1 (stereo not given in full)	75.4%	> 200 µM	–
COc1ccc(/C=C2/c3cc(OC)cc(OC)c3[C@@H](c3ccc(OC)cc3)[C@@H]2c2cc(OC)cc(OC)c2)cc1	56.1%	6.26 µM	–
COc1ccc([C@@H]2c3c(OC)cc(OC)cc3C(O)[C@H]2c2cc(OC)cc(OC)c2)cc1 (stereo not given in full)	58.3%	7.87 µM	–
COc1cc(OC)cc([C@@H]2C(O)c3cc(OC)cc(OC)c3[C@H]2c2ccccc2)c1 (stereo not given in full)	49.5%	3.38 µM	inhibition (RAW264.7 [6]): Active; Activity (RAW264.7 [7]): Non-toxic; inhibition (RAW264.7 [8]): Dose-dependent effect; inhibition (RAW264.7 [9]): Active; inhibition [10]: Dose-dependent effect; inhibition (RAW264.7 [11]): Dose-dependent effect; inhibition (RAW264.7 [12]): Active; inhibition (JNK1/JNK2 (Mus musculus)): Dose-dependent effect; inhibition (RAW264.7 [2]): Dose-dependent effect
COc1ccc([C@@H]2c3c(OC)cc(OC)cc3/C(=C/c3ccc(F)cc3)[C@H]2c2cc(OC)cc(OC)c2)cc1	95.9%	> 200 µM	–
COc1ccc(C(O)C2c3cc(OC)cc(OC)c3[C@@H](c3ccccc3)[C@@H]2c2cc(OC)cc(OC)c2)cc1 (stereo not given in full)	67.8%	16.5 µM	–
COc1ccc([C@@H]2c3c(OC)cc(OC)cc3/C(=C/c3ccc(C)cc3)[C@H]2c2cc(OC)cc(OC)c2)cc1	99.2%	> 200 µM	–
COc1ccc([C@@H]2c3c(OC)cc(OC)cc3/C(=C/c3ccc(Cl)cc3)[C@H]2c2cc(OC)cc(OC)c2)cc1	90.7%	> 200 µM	–
COc1cccc(-c2cc(=O)c3ccccc3o2)c1N	–	–	inhibition (RAW264.7 [3]): inactive; inhibition (RAW264.7 [4]): inactive; inhibition (RAW264.7 [5]): inactive
COc1cc(OC)cc([C@@H]2C(O)c3cc(OC)cc(OC)c3[C@H]2c2ccc(F)cc2)c1 (stereo not given in full)	54%	–	IC50 (RAW264.7 [2]; raw264.7): Not Active
Oc1ccc(/C=C2/c3cc(O)cc(O)c3[C@@H](c3ccc(O)cc3)[C@@H]2c2cc(O)cc(O)c2)cc1	70%	–	IC50 (RAW264.7 [2]; raw264.7): Not Active
COc1ccc(/C=C2/c3cc(OC)cc(OC)c3[C@@H](c3ccccc3)[C@@H]2c2cc(OC)cc(OC)c2)cc1	84.3%	> 200 µM	–
COc1ccc([C@@H]2c3c(OC)cc(OC)cc3C(C(O)c3ccc(F)cc3)[C@H]2c2cc(OC)cc(OC)c2)cc1 (stereo not given in full)	81.4%	> 200 µM	–
COc1cc(OC)cc([C@@H]2C(SCc3ccccc3)c3cc(OC)cc(OC)c3[C@H]2c2ccccc2)c1 (stereo not given in full)	75.9%	> 200 µM	–
COc1cc(OC)cc([C@@H]2C(=O)c3cc(OC)cc(OC)c3[C@H]2c2ccc(F)cc2)c1	57.4%	44.8 µM	–
COc1ccc([C@@H]2c3c(OC)cc(OC)cc3C(C(O)c3ccc(C)cc3)[C@H]2c2cc(OC)cc(OC)c2)cc1 (stereo not given in full)	63.5%	26.5 µM	–
